The text below walks through data of ChEMBL document CHEMBL2010700, “The discovery of aminopyrazines as novel, potent Na(v)1.7 antagonists: hit-to-lead identification and SAR” (Bioorg Med Chem Lett, 2012).

A short description of series [1]: Solubility of the compound in 0.01 N HCl. The format is physicochemical.
Series [2] in a line: Volume of distribution at steady state in Sprague-Dawley rat at 0.5 mg/kg, iv. Particulars: in vivo, read-out: Vdss; call rule not given here. The format is ADME, organism-based. Details: dose 0.5 mg/kg, route intravenous.
The nature of series [3]: Oral bioavailability in Sprague-Dawley rat at 2 mg/kg. The settings on record: in vivo. In kind it is ADME, organism-based. A digest of the protocol:
(§1)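 Male Sprague-Dawley rats given 2.0 mpk orally in 10 mL/kg of 30% hydroxypropyl-β-cyclodextrin adjusted to pH 2.2 with methanesulfonic acid.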

Series [4] can be described thus: Solubility of the compound in simulated intestinal fluid. In kind it is physicochemical.
Series [5] can be described thus: Solubility of the compound in phosphate buffered saline at pH 7.4. In kind it is physicochemical.
The nature of series [6]: AUC (infinity) in Sprague-Dawley rat at 2 mg/kg, po. The format is ADME, organism-based. Details: dose 2 mg/kg, route oral, time infinity. Particulars: plasma. A digest of the protocol:
as §1

The nature of series [7]: Cmax in Sprague-Dawley rat at 2 mg/kg, po. The format is ADME, organism-based. Details: dose 2 mg/kg, route oral. The settings on record: in vivo. A digest of the protocol:
as §1

The next series has as its system Plasma. In words: Drug metabolism in rat plasma assessed as formation of mono-oxidized product at 10 uM after 3 hrs. The format is ADME, cell-free.

One may read the solubility as the concentration that dissolves in the medium under given conditions. A low value points to a poorly soluble substance. What is called bioavailability is the share of a dose that reaches the circulation, judged against a reference dose that is usually intravenous. The low end stands for little systemic uptake, the high end for much systemic uptake. As a reminder, the AUC(0-inf) is total exposure, with the tail of the curve extrapolated. A lower AUC(0-inf) goes with low exposure. Usually Cmax stands for the peak of the concentration-time curve.

≈ marks a conversion by molar mass, not a printed value.

As to `Nc1cncc(Nc2ccc(Oc3ccc(OC(F)(F)F)cc3)cc2)n1`, the values for the solubility in series [1], in series [4] and in series [5] were 7 µg/mL (≈ 19.3 µM), 109 µg/mL (≈ 301 µM) and 1 µg/mL (≈ 2.76 µM), respectively. Also, in series [2], the Vd turned out to be 2.1 L/kg. The bioavailability in series [3] turned out to be 13%. In series [6], this compound came in with an AUC(0-inf) of 0.76 µM·h. In addition, the Cmax in series [7] was 220 nM.
`Nc1ncnc(Nc2ccc(Oc3ccc(Cl)cc3)cc2)n1`: the results for the solubility in series [1], in series [4] and in series [5] were 6 µg/mL (≈ 19.1 µM), 7 µg/mL (≈ 22.3 µM) and 1 µg/mL (≈ 3.19 µM), respectively. Moreover, the Drug metabolism entry in the series with Plasma is “Active”.
